In paper PMC5110367 (Nature chemical biology, 2016):
Where a chain is given by its changes, count along the chain named. Like-named read-outs stand apart in the source and are kept apart here.

Key:
[1] = test system: Ppara-null hippocampal neurons; assay: Dendritic spine density; assay type: cell-based, mouse; conditions: Ppara-null neurons transduced with lenti-FL-Ppara or lenti-Y464D-Ppara
Procedure, shortened: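 Ppara-null hippocampal neurons were taken from E18 fetuses and treated with 10 μM AraC to remove glia. They were differentiated 9–10 days, then transduced 48 h with lentivirions carrying GFP (vector), FL-Ppara or Y464D-Ppara. Neurons then received vehicle (DMSO) or test compound for 24 h. They were stained with Dylight-554-phalloidin, and spine density was scored by fluorescence microscopy.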

Y314D-Ppara = target: T1, Y314D-Ppara (Mus musculus, UniProt P23204, Y314D); assay type: cell-based; conditions: Ppara-null astrocytes transduced with lenti-Y314D-Ppara, 4 h
T1 sequence (P23204 1-468 Y314D): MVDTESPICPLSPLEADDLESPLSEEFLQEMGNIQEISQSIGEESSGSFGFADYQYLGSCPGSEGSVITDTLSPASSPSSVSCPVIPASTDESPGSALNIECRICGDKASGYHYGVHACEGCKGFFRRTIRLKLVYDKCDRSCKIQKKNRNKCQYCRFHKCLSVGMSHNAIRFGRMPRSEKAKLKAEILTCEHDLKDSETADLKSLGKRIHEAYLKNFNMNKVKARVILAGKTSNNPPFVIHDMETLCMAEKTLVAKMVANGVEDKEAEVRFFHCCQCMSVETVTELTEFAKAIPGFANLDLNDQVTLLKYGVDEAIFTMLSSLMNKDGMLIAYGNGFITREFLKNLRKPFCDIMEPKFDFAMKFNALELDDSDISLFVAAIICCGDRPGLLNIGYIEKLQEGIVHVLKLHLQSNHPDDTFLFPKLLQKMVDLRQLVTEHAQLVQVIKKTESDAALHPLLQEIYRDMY

PPARα [2] = target: T2, PPARα (Mus musculus, UniProt P23204); assay type: binding; conditions: lenti-FL-Ppara-transduced Ppara-null neurons; not with empty lenti-vector
T2 sequence (P23204 1-468): T1 sequence (P23204 1-468 Y314D) with D314Y

PPARα [3] = target: T3, PPARα (Mus musculus, UniProt P23204, Y314D); assay type: binding; conditions: lenti-GFP-Y314D-Ppara-transduced Ppara-null neurons
T3 sequence (P23204 1-468 Y314D): T1 sequence (P23204 1-468 Y314D)

PPRE-luciferase activity = assay type: cell-based, mouse
primary mouse astrocytes = assay: MTT cell viability of tk-PPREx3-Luc-transfected astrocytes; assay type: cell-based; conditions: higher concentrations, 4 h
PPRE luciferase activity = assay: PPRE-luciferase assay in Pparb-null astrocytes; assay type: cell-based, mouse; conditions: for inhibition by GW9662 of ligand-mediated increase in PPRE-luciferase activity: Pparb-null astrocytes pre-treated with PPARγ-antagonist GW9662; for PPRE luciferase activity: Pparb-null astrocytes, 4 h
Procedure, shortened: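 Astrocytes were taken from mixed glial cultures of 7-day-old Pparb-null mouse pups and pretreated with the PPARγ antagonist GW9662. At 60–70% confluence they were transfected with tk-PPREx3-Luc reporter. After 24 h they were treated with graded concentrations of test compound for 4 h, then luciferase activity was read.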

[4] = test system: PPRE-driven luciferase activity; assay: PPRE-luciferase assay in Ppara-null astrocytes transduced with empty vector; assay type: cell-based, mouse; conditions: 4 h
Procedure, shortened: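 Ppara-null astrocytes came from mixed glial cultures of 7-d-old pups. They were transduced 48 h with empty-vector lentivirions and transfected with tk-PPREx3-Luc reporter. After 24 h they were treated with different doses of test compound for 4 h, then luciferase activity was read. Values are mean ± SD of three independent experiments.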

FL-Ppara = target: T4, FL-Ppara (Mus musculus, UniProt P23204); assay type: cell-based; conditions: Ppara-null astrocytes transduced with lenti-FL-Ppara, 4 h
T4 sequence (P23204 1-468): T1 sequence (P23204 1-468 Y314D) with D314Y

[5] = test system: Ppara-null hippocampal neurons; assay type: cell-based, mouse
Procedure, shortened: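 Cell lysates were made in RIPA buffer with protease/phosphatase inhibitors, needle-sheared, rotated 30 min at 4°C and spun at 18,000 × g. Samples of 15–30 μg were run on 10% or 12% SDS gels and semidry-transferred to nitrocellulose. Anti-CREB (1:1000) was applied overnight at 4°C, then IR-dye secondary (1:17,000) for 45 min at room temperature. Infrared imaging followed, with densitometry normalised to loading controls.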

CREB promoter = assay: ChIP analyses of the CREB promoter; assay type: cell-based; conditions: ChIP followed by real-time PCR
[6] = test system: Ppara-null hippocampal neurons; assay: AMPA-driven calcium influx in transduced Ppara-null hippocampal neurons; assay type: cell-based, mouse; conditions: 50 μM N20C present
Procedure, shortened: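 Primary hippocampal neurons came from pooled E18 Ppara-null fetal mice. Tissue was trypsinised 5 min at 37°C and plated on poly-D-lysine in neurobasal medium. AraC (10 μM) was added next day, and cells differentiated for 9–10 days. Neurons were lentivirally transduced with the indicated Ppara construct, then given the test compound. 50 μM N20C blocked NMDA-receptor calcium flow during AMPA stimulation. Mean of three independent experiments.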

[7] = Ppara-null hippocampal neurons transduced with lenti-Y314D/Y464D-Ppara
[8] = Ppara-null hippocampal neurons transduced with lenti-Y464D-Ppara
[9] = Ppara-null neurons transduced with FL-Ppara
[10] = Ppara-null neurons transduced with lenti-Y314D-Ppara
[11] = Ppara-null neurons transduced with lenti-Y464D-Ppara
[12] = Ppara-null neurons transduced with lenti-Y464D/Y314D-Ppara
[13] = lenti-Y314D/Y464D-Ppara-transduced

ligand detected by GC-MS in nuclear extract (PPARα [3])	inhibition by GW9662 of ligand-mediated increase in PPRE-luciferase activity (PPRE luciferase activity)	PPRE-luciferase reporter activity (FL-Ppara)	SMILES	density of dendritic spines [1]	PPRE-luciferase activity (Y314D-Ppara)	binding to de novo-synthesized PPARα (immunoprecipitation, GC-MS) (PPARα [2])	PPRE-luciferase activity (PPRE-luciferase activity; [7])	PPRE-luciferase activity (PPRE-luciferase activity; [8])	cytotoxicity (MTT) (primary mouse astrocytes)	PPRE luciferase activity (PPRE luciferase activity)	PPRE-driven luciferase activity [4]	expression of CREB [5, 9]	expression of CREB [5, 10]	expression of CREB [5, 11]	expression of CREB [5, 12]	recruitment of PPARα and PGC1α to the CREB promoter (CREB promoter)	AMPA-mediated calcium influx ([6]; lenti-FL-Ppara-transduced)	AMPA-mediated calcium influx ([6]; lenti-Y314D-Ppara-transduced)	AMPA-mediated calcium influx [6, 13]	AMPA-mediated calcium influx ([6]; lenti-Y464D-Ppara-transduced)
low amount	remained unable to inhibit	markedly induced PPRE reporter activity	CCCCCCCCCCCCCCCC(N)=O [HEX, hexadecanamide]	stimulated the density of spines only when Ppara-null neurons were transduced with lenti-FL-Ppara, but not lenti-Y464D-Ppara	partial induction of PPRE-luciferase activity	found to be bound to de novo-synthesized PPARα	completely abrogated the PPRE-luciferase activity	completely abrogated the PPRE-luciferase activity	significant level of cytotoxicity	markedly increased PPRE luciferase activity	remained unable to induce PPRE-driven luciferase activity	stimulated the expression of CREB	only partially restored the expression of CREB	remained unable to increase the expression of CREB	remained unable to increase the expression of CREB	stimulated the recruitment of PPARα and its coactivator PGC1α to the CREB promoter	stimulated AMPA-mediated calcium influx	only able to partially restore	remained unable to increase AMPA mediated calcium influx	remained unable to increase AMPA mediated calcium influx
low amount	remained unable to inhibit	markedly induced PPRE reporter activity	CCCCCCCCC=CCCCCCCCC(N)=O [OCT, 9-octadecenamide]	stimulated the density of spines only when Ppara-null neurons were transduced with lenti-FL-Ppara, but not lenti-Y464D-Ppara	partial induction of PPRE-luciferase activity	found to be bound to de novo-synthesized PPARα	completely abrogated the PPRE-luciferase activity	completely abrogated the PPRE-luciferase activity	significant level of cytotoxicity	markedly increased PPRE luciferase activity	remained unable to induce PPRE-driven luciferase activity	stimulated the expression of CREB	only partially restored the expression of CREB	remained unable to increase the expression of CREB	remained unable to increase the expression of CREB	stimulated the recruitment of PPARα and its coactivator PGC1α to the CREB promoter	stimulated AMPA-mediated calcium influx	only able to partially restore	remained unable to increase AMPA mediated calcium influx	remained unable to increase AMPA mediated calcium influx
